Ecoli rRNA inh = inhibits bacterial ribosomal RNA function over humanized ribosomes; E. coli WT GFP vs humanized-ribosome RFP mutants, fluorescence, 24 h; stronger effect = lower value; DMSO median 0, no signal -100; GFP signal change (wild-type ribosome), % (no concentration beside the values); actives 1.6% (n = 350,000);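 active = significant combined selectivity score with lowered wild-type GFP, culture density cut under 30%, mutant RFP and density less affected; inactive = any of these conditions unmet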
Mot1-301 SUMO = SUMOylation pathway inhibition by Mot1-301 growth rescue. growth rescue, % at 18.8 µM. actives 1% (n = 320,000). S. cerevisiae Mot1-301 growth rescue, ATP luminescence, 38.5C; percent above DMSO median, 100 means doubled. AID 2716;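 active = every valid replicate shows activation above 250% relative to neutral control wells; inactive = the rest, any valid replicate at or below 250%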
CR mimetic SO = lowers age-related superoxide in aged yeast cells. S. cerevisiae aged cells, superoxide DHE fluorescence; stronger effect = lower value. superoxide response (% of plate mean), % at 10 µM. actives 0.18% (n = 330,000). AID 2690;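 active = superoxide response under a set limit, about three screen SD below normal, cut at about 65% in these data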;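 also: yeast aged for seven days with compound at 30 °C before DHE staining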
PglD inh = blocks C. jejuni PglD acetyltransferase activity | purified PglD enzyme, DTNB colorimetric CoA detection | inhibition, % at 12.5 µM | actives 0.098% (n = 360,000); in the data active = inhibition above about 16%, passing the limit was not always enough
Cneo AK release = Cryptococcus neoformans lysis via adenylate kinase release. C. neoformans lysis, adenylate kinase release luminescence, 4 h; normalised: neutral wells 0, clomiphene wells 100. lysis activity, % at 15 µM. actives 0.2% (n = 360,000). AID 651654;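 active = mean lysis activity across replicates of at least 80%, whatever share of replicates individually reach that level; inactive = mean lysis activity below 80%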
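Assay system: log-phase C. neoformans yeast / Quantity: yeast cell density of 5 × 10^6 cells/mL / Medium: fresh YPD growth medium / Compound: single dose / Timing: static 4 h at 37 °C with compound, 1 h detection / Measured by: adenylate kinase release luminescence / Read-out: lysis from increased AK signal / Benchmarks: Clomiphene as positive lysis control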
Each line names hits and unclear results; the compound was inactive in the other large screens; ! = not active in a repeat. Hits are enriched below; roughly 2.2% of the tested compounds scored in any of these assays.

COc1cccc(/C=C/C(=O)N2CCN(c3ccccn3)CC2)c1	none
CCOC(=O)c1nc(C)sc1-c1ccnn1S(=O)(=O)c1ccccc1C(F)(F)F	none (no result: Ecoli rRNA inh)
C[C@H]1CN([C@@H](C)CO)C(=O)c2cc(C#CC(C)(C)O)cnc2O[C@H]1CN(C)C(=O)CN(C)C	none (no result: Mot1-301 SUMO, CR mimetic SO)
COc1ccc(C(=O)Nc2ccc3c(c2)nc(CCNC(C)=O)n3C)cc1	none (no result: Ecoli rRNA inh)
Cc1ccc(CNS(=O)(=O)c2ccc3c(c2)NC(=O)C(C)S3)cc1 (stereo not given)	Ecoli rRNA inh -33.8
Nc1n[nH]c(-c2ccc(F)cc2)n1	none (no result: Ecoli rRNA inh)
COc1cccc(/C=N/Nc2nc(N3CCCC3)nc(N3CCCC3)n2)c1O	Ecoli rRNA inh -18
O=C1c2ccccc2NC(c2cccc([N+](=O)[O-])c2)N1CCc1ccccc1 (stereo not given)	Ecoli rRNA inh -20
O=C(c1cc(=O)c2ccccc2o1)N1CCN(c2cccc(Cl)c2)CC1	Ecoli rRNA inh -30 (no result: PglD inh, Cneo AK release)
CNC[C@@H]1Oc2cc(Br)ccc2S(=O)(=O)N([C@H](C)CO)C[C@H]1C	Cneo AK release 100! (no result: Mot1-301 SUMO, CR mimetic SO)
CCC(=O)N(C)C[C@@H]1Oc2cc(Br)ccc2S(=O)(=O)N([C@H](C)CO)C[C@@H]1C	none (no result: Mot1-301 SUMO, CR mimetic SO)
COc1ccccc1S(=O)(=O)N[C@@H]1CC[C@H](CCNC(=O)C2CCC2)O[C@@H]1CO	none (no result: Mot1-301 SUMO, CR mimetic SO)
Cc1[nH]nc2c1C(c1ccc(F)cc1)N(c1ccccc1)C2=O (stereo not given)	none (no result: Mot1-301 SUMO, CR mimetic SO, PglD inh, Cneo AK release)
CCC(=O)N1C[C@@H](C)[C@@H](OC)CN(C)C(=O)c2cc(NC(=O)C3CCCCC3)ccc2OC[C@@H]1C	none (no result: Mot1-301 SUMO, CR mimetic SO)
CC(=O)OC[C@]12CC[C@H]3[C@@](C)(CC[C@H]4C(C)(C)CCC[C@]34C)[C@@H]1C[C@H](C1=CC(=O)O[C@H]1OC(C)=O)O2	Mot1-301 SUMO 910.1 (no result: Ecoli rRNA inh, PglD inh, Cneo AK release)
COCCCNC(=O)CSc1c2c(nc3ccc(Cl)cc13)CCCC2	Ecoli rRNA inh -23 (no result: PglD inh, Cneo AK release)
COc1ccc(NC(=O)N(C)C[C@H]2OCCCC[C@@H](C)Oc3ccc(NS(=O)(=O)c4c(C)noc4C)cc3C(=O)N([C@H](C)CO)C[C@H]2C)cc1	none (no result: Mot1-301 SUMO, CR mimetic SO)
C[C@@H]1CN([C@@H](C)CO)S(=O)(=O)c2ccc(C#C[C@@H](C)O)cc2O[C@H]1CN(C)Cc1ccccn1	none (no result: Mot1-301 SUMO, CR mimetic SO)
[O-]/C(=C(\C(=S)Nc1ccc(SC(F)F)cc1)[n+]1cccc(CO)c1)c1ccc(Cl)s1	Ecoli rRNA inh -31.3 (no result: PglD inh, Cneo AK release)
CCC1Nc2ncnc(N3CCc4ccccc4C3)c2N(Cc2ccc(Cl)cc2)C1=O (stereo not given)	Ecoli rRNA inh -17
CCCNC(=O)C[C@@H]1CC[C@H]2[C@@H](COc3ccc(NC(=O)c4ccc(C(F)(F)F)cc4)cc3C(=O)N2C)O1	none (no result: Mot1-301 SUMO, CR mimetic SO)
CCOC(=O)c1cc(C)n(S(=O)(=O)c2ccc(C)cc2)c1C	none (no result: Ecoli rRNA inh)
CNC[C@H]1Oc2cc(Br)ccc2S(=O)(=O)N([C@H](C)CO)C[C@H]1C	Cneo AK release 91! (no result: Mot1-301 SUMO, CR mimetic SO)
COc1ccccc1N1CCN(C(=O)c2ccc3noc(-c4ccccc4)c3c2)CC1	Ecoli rRNA inh -13 (no result: Mot1-301 SUMO, CR mimetic SO)
Cc1nn(Cc2ccccc2Cl)c(C)c1C(=O)N1CCN(c2ccccc2)CC1	Ecoli rRNA inh -26.6
Cc1ccc(Oc2ccc(S(=O)(=O)N3CCOCC3)cc2C(N)=O)cc1C	Ecoli rRNA inh -23
CCOC(=O)N1CCN(C(=O)c2ccc3c(c2)N(Cc2cc(C)ccc2C)C(=O)c2ccccc2S3=O)CC1 (stereo not given)	Ecoli rRNA inh -20
COc1ccc(CNS(=O)(=O)c2ccc3c(c2)NC(=O)C(C)S3)cc1 (stereo not given)	Ecoli rRNA inh -19.1
Cc1ccc2c(C)c(C(=O)N3CCN(Cc4ccccn4)CC3)oc2c1C	Cneo AK release 82
CC1(C)CC(=O)C(C2C3=C(CC(C)(C)CC3=O)Oc3ccccc32)C(=O)C1 (stereo not given)	Ecoli rRNA inh -22.1 (no result: PglD inh, Cneo AK release)
O=C(CCN1CCc2ccccc2C1)Nc1ccc(F)c(F)c1	none (no result: PglD inh, Cneo AK release)
O=C(C[N+]1(CC#Cc2ccccc2)CCOCC1)c1ccc(Cl)cc1	Ecoli rRNA inh -24 (no result: PglD inh, Cneo AK release)
COC(=O)c1ccc(COC(=O)[C@@H]2CC(O)CN2S(=O)(=O)c2ccccc2[N+](=O)[O-])cc1 (stereo not given in full)	Ecoli rRNA inh -17
CN1C(=O)c2cc(NC(=O)C3CCOCC3)ccc2OC[C@H]2O[C@@H](CC(=O)NC3CCCC3)CC[C@@H]21	none (no result: Mot1-301 SUMO, CR mimetic SO)
C=CCOc1c(Br)cc(CNn2c(C)n[nH]c2=S)cc1OCC	Ecoli rRNA inh -30.7
O=C(C[C@@H]1C[C@@H]2c3cc(NC(=O)c4cccnc4)ccc3O[C@@H]2[C@H](CO)O1)NC1CCCC1	none (no result: Mot1-301 SUMO, CR mimetic SO, PglD inh, Cneo AK release)
CNC(=O)C[C@@H]1CC[C@H]2[C@@H](COC[C@H](O)CN2C(=O)Nc2ccc3c(c2)OCO3)O1	Cneo AK release 89 (no result: Mot1-301 SUMO, CR mimetic SO)
CC(=O)Nc1ccc(NS(=O)(=O)c2ccc(Cl)c(C(=O)O)c2)cc1	none
COC1CCCN(Cc2c(C(=O)N3CCc4ccccc4C3)nc3ccc(Cl)cn23)C1 (stereo not given)	none
Cc1cc2oc(C(=O)N3CCN(CCc4ccccn4)CC3)c(C)c2cc1C	Ecoli rRNA inh -28
Cn1c(-c2ccccc2)cnc1NCc1ccc(-c2ccccc2)cc1	Mot1-301 SUMO 383
CCOC(=O)c1nc(C)sc1-c1ccnn1S(=O)(=O)c1ccc(C)cc1	Ecoli rRNA inh -22
CCOCC(=O)N1CCC(Cc2ccccc2)CC1	none (no result: PglD inh, Cneo AK release)
FC(F)(F)c1cccc(NC(=S)Nc2cccc(NC(=S)Nc3cccc(C(F)(F)F)c3)n2)c1	Ecoli rRNA inh -46
Clc1ccc(C2CC(c3cccs3)n3ncnc3N2)cc1 (stereo not given)	Ecoli rRNA inh -41
Cc1ccc(NC(=S)/C(=C(\[O-])c2ccc(F)cc2)[n+]2ccccc2)cc1	Ecoli rRNA inh -24.7 (no result: PglD inh, Cneo AK release)
O=C(Nc1ccc2c(c1)[C@H]1C[C@@H](CC(=O)N3CCc4ccccc4C3)O[C@@H](CO)[C@H]1O2)C1CCOCC1	none (no result: Mot1-301 SUMO, CR mimetic SO)
Cc1noc(C)c1NC(=O)Nc1cccc2c1O[C@@H](CN(C)S(=O)(=O)c1ccc(F)cc1)[C@@H](C)CN([C@H](C)CO)C2=O	none (no result: Mot1-301 SUMO, CR mimetic SO)
O=C(COc1ccccc1)Nc1nnc(-c2ccccc2)o1	none
Cc1cc(NC(=O)CSc2nccn2-c2cccc(C)c2C)no1	Ecoli rRNA inh -28 (no result: PglD inh, Cneo AK release)

High-throughput results deposited in PubChem by several laboratories.
